Where a name gives a salt, the structure may show the parent alone.
Legend:
Format in all cases: functional, cell-based
[1] = tested on: A549; test: Cytotoxicity against human A549 cells after 72 hrs by SRB assay; details: A549, 72 h
Summary of the method: (§1)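 Adherent cells plated 24 h before treatment and exposed continuously to compound at 100, 10, 1 and 0.1 µM for 72 h. Cells were then fixed and stained with sulforhodamine B, and IC50 was determined. Amrubicin hydrochloride served as the positive control.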

[2] = tested on: K562; test: Cytotoxicity against human K562 cells after 72 hrs by SRB assay; details: K562, 72 h
[3] = tested on: HT-29; test: Cytotoxicity against human HT-29 cells after 72 hrs by SRB assay; details: HT-29, 72 h; summary of the method: as §1

Row | Structure (SMILES) | IC50 [1] [µM] | IC50 [2] [µM] | IC50 [3] [µM]
1 | CC(=O)[C@]1(N)Cc2c(O)c3c(c(O)c2[C@@H](O[C@H]2C[C@H](O)[C@H](O)CO2)C1)C(=O)c1ccccc1C3=O [AMRUBICIN HYDROCHLORIDE] | 0.94 | 1.2 | 4.57
2 | CC1=C[C@@H]2O[C@]34O[C@@]5(CC[C@]6(C)C(=O)[C@](C)(O)[C@]2(OC1=O)[C@H]36)C[C@]12OC(=O)C[C@H]1O[C@@](C)(CO)[C@@H]2CC[C@@]5(O)C4=O [SCHISANDILACTONE A] | > 100 | > 100 | > 100
3 | C[C@H]1C(=O)O[C@@H]2[C@H]1O[C@]1(C)[C@H]2[C@H]2[C@](C)(CC[C@]34C[C@]56OC(=O)C[C@H]5OC(C)(C)[C@@H]6C[C@H](O)[C@H]3C(=O)[C@@]2(O)O4)[C@@H]1O [SCHISANDILACTONE B] | > 100 | > 100 | > 100
4 | C[C@H]1C(=O)O[C@@H]2[C@H]1O[C@@]1(C)C(=O)[C@@]3(C)CC[C@]45C[C@]67OC(=O)C[C@H]6OC(C)(C)[C@@H]7C[C@H](O)[C@H]4C(=O)[C@@](O)(O5)[C@H]3[C@@]21O [SCHISANDILACTONE C] | > 100 | > 100 | > 100
5 | C[C@H]1C(=O)O[C@@H]2[C@H]1O[C@@]1(C)C(=O)[C@@]3(C)CC[C@]45C[C@]67OC(=O)C[C@H]6OC(C)(C)[C@@H]7C[C@@H](O)[C@H]4C(=O)[C@@](O)(O5)[C@H]3[C@@]21O [SCHISANDILACTONE D] | > 100 | > 100 | > 100
6 | CC1=C[C@@H]([C@@H]2[C@H]3[C@](C)(C(=O)C[C@]45C[C@]67OC(=O)C[C@H]6O[C@@](C)(CO)[C@@H]7CC[C@@H]4[C@@H](O)[C@@]3(O)O5)C(=O)[C@]2(C)O)OC1=O [SCHISANDILACTONE E] | > 100 | > 100 | > 100
7 | CC1=C[C@@H]([C@]2(O)[C@H]3[C@](C)(CC[C@]45C[C@]67OC(=O)C[C@H]6OC(C)(C)[C@@H]7C[C@@H](O)[C@H]4C(=O)[C@@]3(O)O5)C(=O)[C@]2(C)O)OC1=O [SCHISANDILACTONE F] | > 100 | > 100 | > 100
8 | C[C@@H]1C(=O)O[C@H]2[C@@H]1O[C@]13O[C@@]4(CC(=O)[C@]5(C)C(=O)[C@](C)(O)[C@H]2[C@@H]51)C[C@]12OC(=O)C[C@H]1O[C@@](C)(CO)[C@@H]2CC[C@H]4[C@H]3O [SCHISANDILACTONE G] | > 100 | > 100 | > 100
9 | C[C@@H]1C(=O)O[C@H]2[C@@H]1O[C@]13O[C@@]4(CC(=O)[C@]5(C)C(=O)[C@](C)(O)[C@@]2(O)[C@@H]51)C[C@]12OC(=O)C[C@H]1O[C@@](C)(CO)[C@@H]2CC[C@@H]4[C@H]3O [SCHISANDILACTONE H] | > 100 | > 100 | > 100
10 | C[C@@H]1C(=O)O[C@H]2[C@@H]1O[C@]13O[C@@]4(CC[C@]5(C)C(=O)[C@](C)(O)[C@H]2[C@H]15)C[C@]12OC(=O)C[C@H]1O[C@@](C)(CO)[C@@H]2CC[C@H]4C3=O [SCHISANDILACTONE I] | > 100 | > 100 | > 100
11 | C[C@@H]1C(=O)O[C@H]2[C@@H]1O[C@]13O[C@@]4(CC[C@]5(C)C(=O)[C@](C)(O)[C@@]2(O)[C@H]15)C[C@]12OC(=O)C[C@H]1O[C@@](C)(CO)[C@@H]2C[C@@H]1O[C@@]14C3=O [SCHISANDILACTONE J] | > 100 | > 100 | > 100
